Laboratory results as given in publication PMC10242637 (Saudi Pharmaceutical Journal : SPJ, 2023).

Legend:
[1] = Cytotoxicity against mammalian cells; type: cell-based; conditions: mouse, NCTC clone 929 (L929) fibroblasts
How it was run: (§1)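 NCTC clone 929 fibroblasts were seeded at 6 × 10^4 cells/well and exposed to test compound (200 to 1.5 μM, 1:2 dilutions) for 48 h at 37 °C in 5% CO2, with 0.5% v/v DMSO final. Viability was read by MTT at 570 nm, and CC50 was taken from sigmoid dose–response curves. SI = CC50 divided by the amastigote IC50. Two independent runs, each in duplicate.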

[2] = system: T. cruzi trypomastigotes (Y strain); assay: Anti-trypomastigote assay; type: cell-based; conditions: Trypanosoma cruzi, 24 h, read-out: IC50 (µM ± SD) T.c.T
How it was run: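 Y-strain trypomastigotes at 1 × 10^6 cells/well in RPMI 1640 were exposed to test compound (150 to 1.1 μM, 1:2 dilutions) for 24 h at 37 °C in 5% CO2, with 0.5% v/v DMSO final. Resazurin (0.011% v/v) was then added for 24 h and absorbance read at 570 nm. IC50 came from non-linear regression against untreated parasites as 100% viability. Two independent runs, each in duplicate.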

[3] = system: fibroblasts NCTC cells (clone 929); assay: Cytotoxicity against mammalian cells; type: cell-based; conditions: for SI (Selective Index): ratio between CC50 (NCTC) and IC50 (amastigote - TCA); for CC50: read-out: CC50 NCTC, NCTC cells (clone L929), 48 h, MTT
How it was run: as §1

[4] = Calculation of physicochemical properties and descriptors; conditions: 2b over the neutral analogue 2c; from calculated LogS7.4

Compound	CC50 at 48 h [1]	IC50 [2]	SI (Selective Index) [3]	increase in LogS7.4 value [4]	CC50 [3]
O=C(c1ccc(Cl)cc1)N1CCN(Cc2ccccc2)CC1 [1 g, 1‐benzyl‐4‐(4‐chlorobenzoyl)piperazine]	> 200 µM	> 150 µM			
COc1cc(C(=O)N2CCN(Cc3ccccc3)CC2)ccc1O [1a, (4-Benzylpiperazin-1-yl)(4-hydroxy-3-methoxyphenyl)methanone]	> 200 µM	> 150 µM	>5.6		
COc1ccc(C(=O)N2CCN(Cc3ccccc3)CC2)cc1 [1b, (4-Benzylpiperazin-1-yl)(4-methoxyphenyl)methanone]	> 200 µM	> 150 µM			
COc1ccc(C(=O)N2CCC(Cc3ccccc3)CC2)cc1 [1c, 4-Benzyl-1-(4-methoxybenzoyl)piperidine]	> 200 µM	65.3 ± 2.3 µM			
COc1cc(/C=C/C(=O)N2CCN(Cc3ccccc3)CC2)ccc1O [2a, (2E)-1-(4-benzylpiperazin-1-yl)-3-(4-hydroxy-3-methoxyphenyl)prop-2-en-1-one]	> 200 µM	> 150 µM			
COc1ccc(/C=C/C(=O)N2CCN(Cc3ccccc3)CC2)cc1 [2b, (2E)-1-(4-benzylpiperazin-1-yl)-3-(4-methoxyphenyl) prop-2-en-1-one]	> 200 µM	> 150 µM	>7	1.3 log unit	
O=C(Cn1ccnc1[N+](=O)[O-])NCc1ccccc1 [BZN, Benznidazole, reference compound]	> 200 µM	12.3 ± 3.3 µM	>40		
(2E)-1-(1-benzylpiperidin-4-yl)-3-(4-methoxyphenyl)prop-2-en-1-one [2c]			>11.2		> 200 µM
(2E)-3-(3,4-dihydroxyphenyl)-1-(4-phenylpiperazin-1-yl)prop-2-en-1-one [2d]			2.8		57.2 ± 2 µM
(2E)-3-(4-hydroxy-3-methoxyphenyl)-1-(4-phenylpiperazin-1-yl)prop-2-en-1-one					> 200 µM
(3,4-dihydroxyphenyl)-(4-phenylpiperazin-1-yl)methanone [1d]			>5.7		> 200 µM
(4-hydroxy-3-methoxyphenyl)(4-phenylpiperazin-1-yl)methanone [1e]					> 200 µM
(4-methoxyphenyl)(4-phenylpiperazin-1-yl)methanone [1f]					> 200 µM
